From ChEMBL document CHEMBL2157986, “The multiobjective based design, synthesis and evaluation of the arylsulfonamide/amide derivatives of aryloxyethyl- and arylthioethyl- piperidines and pyrrolidines as a novel class of potent 5-HT₇ receptor antagonists” (Eur J Med Chem, 2012)

How the values were obtained:
[1] = biological target: 5-hydroxytryptamine receptor 6 (Homo sapiens, UniProt P50406); assay: Displacement of [3H]-LSD from human 5-HT6 receptor expressed in HEK293 cells after 1 hr; assay type: cell-based
[2] = biological target: T1, 5-hydroxytryptamine receptor 1A (Homo sapiens, UniProt P08908); assay: Displacement of [3H]-8-OH-DPAT from human 5-HT1A receptor expressed in HEK293 cells after 1 hr; assay type: cell-based
T1 sequence (P08908 whole entry): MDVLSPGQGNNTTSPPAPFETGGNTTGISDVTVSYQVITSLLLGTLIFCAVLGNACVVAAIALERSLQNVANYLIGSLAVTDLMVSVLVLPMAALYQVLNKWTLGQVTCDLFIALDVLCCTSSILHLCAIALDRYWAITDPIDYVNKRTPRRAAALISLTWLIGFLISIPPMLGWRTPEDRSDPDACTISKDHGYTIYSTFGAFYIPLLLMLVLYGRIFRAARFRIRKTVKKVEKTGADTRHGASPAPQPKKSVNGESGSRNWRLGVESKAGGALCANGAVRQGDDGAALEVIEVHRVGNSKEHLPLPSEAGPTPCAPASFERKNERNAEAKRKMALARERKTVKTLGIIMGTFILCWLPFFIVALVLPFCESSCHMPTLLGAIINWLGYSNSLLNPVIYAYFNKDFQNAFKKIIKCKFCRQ
Method in brief: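 Membranes from stably transfected HEK293 cells (human 5-HT1A), homogenized in 50 mM Tris–HCl, 0.1 mM EDTA, 4 mM MgCl2, 10 µM pargyline, 0.1% ascorbate; incubated 1 h at room temperature, then rapid filtration and radioactivity counting. Nonspecific binding with 10 µM 5-HT.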

[3] = species: Homo sapiens; assay: Selectivity ratio of Ki for human 5-HT1A receptor to Ki for human 5-HT7b receptor
[4] = biological target: 5-hydroxytryptamine receptor 7 (Homo sapiens, UniProt P34969); assay: Displacement of [3H]-5-CT from human 5-HT7b receptor expressed in HEK293 cells after 1 hr; assay type: cell-based
[5] = biological target: D(2) dopamine receptor (Homo sapiens, UniProt P14416); assay: Binding affinity to human dopamine D2L receptor expressed in HEK293 cells after 1 hr; assay type: cell-based
Chain of D(2) dopamine receptor (P14416 whole entry): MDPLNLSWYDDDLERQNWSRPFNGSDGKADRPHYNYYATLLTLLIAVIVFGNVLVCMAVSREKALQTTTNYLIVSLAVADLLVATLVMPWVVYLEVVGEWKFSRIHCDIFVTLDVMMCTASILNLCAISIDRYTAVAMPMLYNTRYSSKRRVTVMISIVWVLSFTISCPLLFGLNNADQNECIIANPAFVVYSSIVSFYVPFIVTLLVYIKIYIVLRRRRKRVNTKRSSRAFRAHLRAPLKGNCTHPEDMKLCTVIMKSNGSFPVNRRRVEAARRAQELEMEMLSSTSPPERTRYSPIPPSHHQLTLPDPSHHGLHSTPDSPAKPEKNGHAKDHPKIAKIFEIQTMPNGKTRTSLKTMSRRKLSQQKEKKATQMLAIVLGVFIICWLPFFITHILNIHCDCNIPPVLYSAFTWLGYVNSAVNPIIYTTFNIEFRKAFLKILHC

Chain of 5-hydroxytryptamine receptor 7 (P34969 whole entry): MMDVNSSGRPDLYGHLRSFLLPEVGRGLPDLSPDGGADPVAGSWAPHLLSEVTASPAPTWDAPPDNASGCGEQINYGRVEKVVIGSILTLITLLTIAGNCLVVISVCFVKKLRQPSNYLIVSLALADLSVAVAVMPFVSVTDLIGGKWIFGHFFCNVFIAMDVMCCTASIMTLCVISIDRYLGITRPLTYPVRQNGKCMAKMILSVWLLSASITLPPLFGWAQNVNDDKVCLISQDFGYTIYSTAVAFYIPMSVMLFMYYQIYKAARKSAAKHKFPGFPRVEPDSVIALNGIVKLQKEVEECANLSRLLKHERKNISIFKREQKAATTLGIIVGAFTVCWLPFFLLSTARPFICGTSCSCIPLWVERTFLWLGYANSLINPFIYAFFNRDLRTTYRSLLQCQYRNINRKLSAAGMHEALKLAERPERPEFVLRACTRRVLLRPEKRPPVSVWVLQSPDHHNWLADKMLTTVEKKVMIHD
Chain of 5-hydroxytryptamine receptor 6 (P50406 whole entry): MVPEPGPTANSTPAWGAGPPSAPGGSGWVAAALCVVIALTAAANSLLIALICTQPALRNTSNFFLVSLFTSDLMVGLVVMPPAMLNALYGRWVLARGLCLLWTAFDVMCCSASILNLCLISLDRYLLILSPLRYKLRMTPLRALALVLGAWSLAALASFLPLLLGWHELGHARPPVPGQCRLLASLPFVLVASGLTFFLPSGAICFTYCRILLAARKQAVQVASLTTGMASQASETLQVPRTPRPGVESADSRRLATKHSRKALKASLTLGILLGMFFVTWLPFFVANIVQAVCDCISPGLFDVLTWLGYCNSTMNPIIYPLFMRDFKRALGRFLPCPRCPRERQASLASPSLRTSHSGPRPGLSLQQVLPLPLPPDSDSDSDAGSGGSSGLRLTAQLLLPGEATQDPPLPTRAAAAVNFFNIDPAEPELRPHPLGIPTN

Ki [1] | Ki [2] | Ratio Ki [3] | Ki [4] | Ki [5] | SMILES
258 nM | 21 nM | < 1 | 29 nM | 16 nM | CC(C)c1ccccc1OCCN1CCC(NS(=O)(=O)c2cccs2)C1 (stereo not given)
199 nM | 313 nM | 45 | 7 nM | 63 nM | O=S(=O)(NC1CCN(CCOc2ccccc2-c2ccccc2)CC1)c1ccc(F)c(F)c1
410 nM | 101 nM | 5 | 20 nM | 32 nM | O=S(=O)(NCC1CCN(CCOc2ccccc2-c2ccccc2)CC1)c1ccc(Cl)s1
2120 nM | 903 nM | < 1 | 1360 nM | 839 nM | O=S(=O)(NCC1CCN(CCOc2cccc(F)c2)CC1)c1ccc(F)cc1
267 nM | 45 nM | 5 | 10 nM | 16 nM | O=S(=O)(NC1CCN(CCOc2ccccc2-c2ccccc2)C1)c1cccs1 (stereo not given)
245 nM | 31 nM | 8 | 4 nM | 25 nM | CC(C)c1ccccc1OCCN1CCC(NS(=O)(=O)c2cccc(Cl)c2)C1 (stereo not given)
